Measured values: ChEMBL document CHEMBL1121973, “Synthesis and comparison of some cardiovascular properties of the stereoisomers of labetalol” (1982)
Active and inactive are the calls of the source. The rule behind the calls is not given here.

Experiments:
[1] = molecular target: Beta-1 adrenergic receptor (Rattus norvegicus) (UniProt P18090); experiment: Antagonistic activity was determined for 50% inhibition of tachycardia response in anesthetized, normotensive rat at a dose range of 0.3-3 mg/kg(iv); type: functional, organism-based
Outline: (§1)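 Anesthetized normotensive rats received the test agent iv as HCl salts in three cumulative doses. The tachycardic response to (±)-isoproterenol (0.1 mg/kg iv) was measured. ID50 is the iv dose giving 50% inhibition of that response, reported as mean ± SEM. Analysis used analysis of variance with Duncan's multiple range statistic.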

Rattus norvegicus [2] = experiment: Antihypertensive activity was determined before dosing in conscious, spontaneously hypertensive rats(SHR); type: functional
Outline: (§2)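 Blood pressure (mmHg) and heart rate (beats/min) were measured directly in conscious spontaneously hypertensive rats before oral dosing. Groups had n = 4, and values are means ± SEM.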

Rattus norvegicus [3] = experiment: Antihypertensive activity was determined before dosing in conscious, spontaneously hypertensive rats(SHR); 12/~1; type: functional
Rattus norvegicus [4] = experiment: Change in blood-pressure was determined after 1 hr administration of (10 mg/kg/po) in conscious, spontaneously hypertensive rats(SHR); type: functional
Outline: (§3)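 Conscious spontaneously hypertensive rats (n = 4 per group) were dosed orally at 10 mg/kg as HCl salts, with placebo as a control group. Blood pressure was measured directly, and heart rate was also recorded. Changes from pre-dose values were read at 1, 2, 3 and 4 h and reported as means ± SEM. Analysis used ANOVA with Duncan's multiple range statistic.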

Rattus norvegicus [5] = experiment: Change in blood-pressure was determined after 2 hr administration of (10 mg/kg/po) in conscious, spontaneously hypertensive rats(SHR); type: functional; outline: as §3
Rattus norvegicus [6] = experiment: Change in blood-pressure was determined after 3h administration of (10 mg/kg/po) in conscious, spontaneously hypertensive rats(SHR); type: functional; outline: as §3
Rattus norvegicus [7] = experiment: Change in blood-pressure was determined after 4 hr administration of (10 mg/kg/po) in conscious, spontaneously hypertensive rats(SHR); type: functional; outline: as §3
Rattus norvegicus [8] = experiment: Change in Heart rate(beats/min) was determined after 1 hr of (10 mg/kg p.o.) administration in conscious, spontaneously hypertensive rats; type: functional; outline: as §3
Rattus norvegicus [9] = experiment: Change in Heart rate(beats/min) was determined after 2 hr of (10 mg/kg p.o.) administration in conscious, spontaneously hypertensive rats; type: functional; outline: as §3
Rattus norvegicus [10] = experiment: Antihypertensive activity was determined by Heart rate(beats/min) measurement before dosing in conscious, spontaneously hypertensive rats; type: functional; outline: as §2
Rattus norvegicus [11] = experiment: Change in Heart rate(beats/min) was determined after 3h of (10 mg/kg p.o.) administration in conscious, spontaneously hypertensive rats; type: functional; outline: as §3
Rattus norvegicus [12] = experiment: Change in Heart rate(beats/min) was determined after 4 hr of (10 mg/kg p.o.) administration in conscious, spontaneously hypertensive rats; type: functional; outline: as §3
[13] = molecular target: T1, Adrenergic receptor alpha (Rattus norvegicus) (UniProt P15823+P23944+P43140+P22086+P19328+P22909)
[14] = system: Adrenergic receptor alpha (Rattus norvegicus); experiment: Relative alpha-adrenergic blocking potency was determined after administration of intravenously
[15] = molecular target: Beta-1 adrenergic receptor (Rattus norvegicus) (UniProt P18090); experiment: Potency to block Beta-1 adrenergic receptor relative to labetolol
Outline: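 Rats, iv dosing as HCl salts in three cumulative doses. Antagonism of the tachycardic response to (±)-isoproterenol (0.1 mg/kg iv) was measured. ID50 is the dose giving 50% inhibition of that response (mean ± SEM), with 3-8 animals per compound. Statistics used analysis of variance with Duncan's multiple range test.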

[16] = molecular target: Beta-1 adrenergic receptor (Rattus norvegicus) (UniProt P18090); experiment: Antagonistic activity was determined for 50% inhibition of tachycardia response in anesthetized, normotensive rat at a dose range of 0.1-1(iv); type: functional, organism-based; outline: as §1
Rattus norvegicus [17] = experiment: Decrease in blood pressure(mm/Hg) was determined after administration of (10 mg/kg/po); 30-32/>4; type: functional
Rattus norvegicus [18] = organism: Rattus norvegicus; experiment: Potency (vasodilation) relative to labetolol; type: functional
[19] = Ratio of Relative potency of beta1/alpha bock values; 26-39
Rattus norvegicus [20] = experiment: Decrease in blood pressure(mm/Hg) was determined after administration of (10 mg/kg/po); type: functional
Outline: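 Conscious spontaneously hypertensive rats, n = 4 per group, placebo control. Single oral dose of 10 mg/kg as HCl salt. Blood pressure and heart rate were measured directly before dosing and at 1, 2, 3 and 4 h after. Change from predose is given as mean ± SEM. Statistics used analysis of variance with Duncan's multiple range test.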

[21] = molecular target: T1, Adrenergic receptor alpha (Rattus norvegicus); remark: listed apart in the source
[22] = molecular target: Beta-1 adrenergic receptor (Rattus norvegicus) (UniProt P18090); experiment: Antagonistic activity was determined for 50% inhibition of tachycardia response in anesthetized, normotensive rat at a dose range of 0.03-0.3 mg/kg(iv); type: functional, organism-based; outline: as §1
Rattus norvegicus [23] = experiment: Change in blood-pressure was determined after 1 hr administration of(10 mg/kg/po) in conscious, spontaneously hypertensive rats(SHR); type: functional; outline: as §3
Rattus norvegicus [24] = experiment: Change in blood-pressure was determined after 2 hr administration of(10 mg/kg/po) in conscious, spontaneously hypertensive rats(SHR); type: functional; outline: as §3
Rattus norvegicus [25] = experiment: Change in blood-pressure was determined after 3h administration of(10 mg/kg/po) in conscious, spontaneously hypertensive rats(SHR); type: functional; outline: as §3
Rattus norvegicus [26] = experiment: Change in blood-pressure was determined after 4 hr administration of(10 mg/kg/po) in conscious, spontaneously hypertensive rats(SHR); type: functional; outline: as §3
[27] = Ratio of Relative potency of beta1/alpha bock values; type: functional
[28] = molecular target: T1, Adrenergic receptor alpha (Rattus norvegicus); remark: listed apart in the source
[29] = molecular target: Beta-1 adrenergic receptor (Rattus norvegicus) (UniProt P18090); experiment: Antagonistic activity was determined for 50% inhibition of tachycardia response in anesthetized, normotensive rat at a dose range of 0.3-3 mg/kg(iv); Inactive; type: functional, organism-based; outline: as §1

Sequence of Beta-1 adrenergic receptor (Rattus norvegicus) (P18090 whole entry, looked up): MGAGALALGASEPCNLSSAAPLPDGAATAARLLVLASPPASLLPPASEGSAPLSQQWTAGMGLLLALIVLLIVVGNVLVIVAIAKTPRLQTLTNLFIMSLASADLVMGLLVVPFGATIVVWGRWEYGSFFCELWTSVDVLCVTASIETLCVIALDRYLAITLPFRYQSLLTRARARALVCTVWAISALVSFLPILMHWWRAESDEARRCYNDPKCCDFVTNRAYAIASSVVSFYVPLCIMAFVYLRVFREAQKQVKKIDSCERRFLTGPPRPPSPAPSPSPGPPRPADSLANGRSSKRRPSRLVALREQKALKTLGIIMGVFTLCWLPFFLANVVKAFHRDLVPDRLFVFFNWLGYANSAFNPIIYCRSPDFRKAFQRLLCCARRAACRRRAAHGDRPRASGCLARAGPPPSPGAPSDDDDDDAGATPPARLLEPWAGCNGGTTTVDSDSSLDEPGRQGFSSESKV

| Compound | ID50 [1] | BP (Rattus norvegicus [2]) | Change in BP (Rattus norvegicus [4]) | Change in BP (Rattus norvegicus [5]) | Change in BP (Rattus norvegicus [6]) | Change in BP (Rattus norvegicus [7]) | Heart rate (Rattus norvegicus [8]) | Heart rate (Rattus norvegicus [9]) | Heart rate (Rattus norvegicus [10]) | Heart rate (Rattus norvegicus [11]) | Heart rate (Rattus norvegicus [12]) | ID50 [13] | Relative potency [15] | Decrease in blood pressure (Rattus norvegicus [17]) | Relative potency (Rattus norvegicus [18]) | Decrease in blood pressure (Rattus norvegicus [20]) | also measured |
| --- | --- | --- | --- | --- | --- | --- | --- | --- | --- | --- | --- | --- | --- | --- | --- | --- | --- |
| C[C@H](CCc1ccccc1)NC[C@@H](O)c1ccc(O)c(C(N)=O)c1.Cl | 5 mg/kg | 158 mmHg | -12 mmHg | -5 mmHg | -4 mmHg | -3 mmHg | -9 beats min-1 | -16 beats min-1 | 359 beats min-1 | -34 beats min-1 | -39 beats min-1 | 1.3 mg/kg | – | – | – | – | Decreace in BP (Rattus norvegicus [3]): 12 mmHg; Relative potency [14]: 5.1 |
| CC(CCc1ccccc1)NCC(O)c1ccc(O)c(C(N)=O)c1 (centres undefined) [LABETALOL] | – | 160 mmHg | -29 mmHg | -22 mmHg | -20 mmHg | -20 mmHg | -13 beats min-1 | -18 beats min-1 | 362 beats min-1 | -27 beats min-1 | -23 beats min-1 | 7.1 mg/kg | 1 | >30 | 1 | – | ID50 [16]: 0.25 mg/kg; Ratio [19]: 26 |
| C[C@@H](CCc1ccccc1)NC[C@H](O)c1ccc(O)c(C(N)=O)c1.Cl | 4.1 mg/kg | 164 mmHg | -5 mmHg | -2 mmHg | 6 mmHg | 8 mmHg | 7 beats min-1 | 5 beats min-1 | 362 beats min-1 | -8 beats min-1 | 6 beats min-1 | – | < 0.06 | – | – | 0 | ID50 [21]: inactive |
| C[C@H](CCc1ccccc1)NC[C@H](O)c1ccc(O)c(C(N)=O)c1.Cl [DILEVALOL HYDROCHLORIDE] | – | 160 mmHg | – | – | – | – | -47 beats min-1 | -41 beats min-1 | 378 beats min-1 | -55 beats min-1 | -45 beats min-1 | – | 3.5 | >30 | 7 | – | ID50 [22]: 0.07 mg/kg; Change in BP (Rattus norvegicus [23]): -26 mmHg; Change in BP (Rattus norvegicus [24]): -26 mmHg; Change in BP (Rattus norvegicus [25]): -29 mmHg; Change in BP (Rattus norvegicus [26]): -27 mmHg; Ratio [27]: > 500; ID50 [28]: 35 mg/kg |
| C[C@@H](CCc1ccccc1)NC[C@@H](O)c1ccc(O)c(C(N)=O)c1.Cl | – | 159 mmHg | 4 mmHg | 10 mmHg | 11 mmHg | 8 mmHg | 8 beats min-1 | 1 beats min-1 | 356 beats min-1 | -4 beats min-1 | -7 beats min-1 | 4.8 mg/kg | 0 | – | – | 0 | ID50 [29]: inactive |
